Dynein cargo inh: blocks dynein driven cargo transport along microtubules; z-score, hits read low; 3617.4 mouse cells, GR-EGFP nuclear translocation imaging; test concentration mostly 20 µM; stimulated with dexamethasone, 1 µM; active compounds read low; 220,000 tested, 0.47% active;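 active means plate z-score of nuclear minus cytoplasmic receptor signal below a set negative limit, without overly bright fluorescence or cell loss, cut at about -3.5 in these data, passing the limit was not always enough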;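 further: z-score of nuclear minus cytoplasmic ring GR-EGFP intensity difference per well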
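Buffer or medium: tet-free, stripped-serum medium; Also added: dexamethasone, 1.0 µM final; Technique: high-content fluorescence imaging after fixation; Times: 48 h induction, 1 h compound, 30 min dex at 37 °C; Read-out: per-cell GR-EGFP intensity, nucleus versus surrounding cytoplasmic ring, well-averaged.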
zVAD death inh: blocks zVAD induced death of L929 cells. L929 zVAD necroptosis rescue, ATP luminescence, 24 h; with zVAD 60 µM. viability rescue, % at 10 µM. 220,000 tested, 0.38% active;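 active means activation, scaled between plate controls, above about 75%, limit read from the data; inactive means activation under that limit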;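 further: 0% = zVAD with DMSO and 100% = DMSO alone without zVAD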
TNF necrop inh: inhibitors of TNF-alpha induced necroptosis in Jurkat FADD-/- cells; Jurkat FADD-/- TNF necroptosis rescue, ATP luminescence, 24 h; 0 = TNF only, 100 = no-TNF cells; activation (protection from cell death), % at 10 µM; 220,000 tested, 0.068% active;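 active means activation, meaning protection from cell death, of at least 50% relative to plate controls; inactive means activation below 50%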;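 further: necroptosis triggered by 40 ng/mL TNF-alpha added together with compound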
Furin inhibitor: inhibitors of human furin. purified furin, fluorogenic substrate cleavage. inhibition, % at 20 µM or 30 µM. 220,000 tested, 0.061% active. AID 463115; in the data active means inhibition above about 25%
Target sequence (P09958 108-714 limits assumed): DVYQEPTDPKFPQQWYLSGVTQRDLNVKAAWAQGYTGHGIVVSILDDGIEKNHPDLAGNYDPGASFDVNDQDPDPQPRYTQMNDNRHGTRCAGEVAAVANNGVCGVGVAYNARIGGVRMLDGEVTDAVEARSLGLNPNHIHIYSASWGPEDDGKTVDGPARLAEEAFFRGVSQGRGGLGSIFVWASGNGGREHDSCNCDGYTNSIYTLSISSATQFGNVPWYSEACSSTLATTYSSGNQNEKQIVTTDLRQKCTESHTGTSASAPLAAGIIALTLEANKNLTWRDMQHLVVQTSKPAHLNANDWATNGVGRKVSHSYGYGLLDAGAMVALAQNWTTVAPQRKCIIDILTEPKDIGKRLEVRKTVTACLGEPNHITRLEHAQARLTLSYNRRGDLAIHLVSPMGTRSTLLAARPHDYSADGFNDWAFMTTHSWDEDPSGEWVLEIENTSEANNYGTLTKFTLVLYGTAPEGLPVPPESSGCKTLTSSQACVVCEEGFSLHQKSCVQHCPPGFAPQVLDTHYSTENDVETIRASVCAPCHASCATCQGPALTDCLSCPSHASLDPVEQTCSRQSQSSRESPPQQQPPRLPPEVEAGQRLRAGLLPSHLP
Autophagy mod: autophagy modulation, high-content screen. MEF GFP-LC3 puncta imaging; test concentration mostly 10 µM. calls only at 10 µM (by protocol). 190,000 tested, 0.98% active. AID 463193;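 active means percentage of spot-positive cells more than 3 SD above its plate mean, without a fluorescence outlier flag or 80% toxicity; inconclusive means no clear call, values can overlap the other calls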;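 further: spot-positive cell cutoff set from DMSO-treated cells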
HSV augment: increases HSV replication in cells; HSV replication augmentation in cells, fold increase; maximum fold increase; 220,000 tested, 0.005% active; AID 1956; in the data active means maximum fold increase above about 1.5; inconclusive means no clear call, values can overlap the other calls; tested in PC3 cells
An asterisk follows results filed as active; i = inactive; ? = inconclusive; . = no result shown; + = active, no number. Shown are actives, neighbours in structure and some others; about 1.8% of the full set was active somewhere.

SMILES | Dynein cargo inh | zVAD death inh | TNF necrop inh | Furin inhibitor | Autophagy mod | HSV augment
CC1(C)CC(=O)C(C2C3=C(CC(C)(C)CC3=O)Oc3ccccc32)C(=O)C1 (stereo not given) | -1.11 | 0.9 | 1.7 | -16.8 | . | i
CCOC(=O)C1CCCN(CCC(=O)Nc2cccc(C)c2)C1 (stereo not given) | 1.06 | -1.3 | 0.7 | -22.7 | + | i
O=S(=O)(c1ccc(-c2ccon2)s1)N1CCN(CCN2CCOCC2)CC1 | -0.63 | 0.1 | 0.8 | 3.9 | . | i
Nc1nc(SCC(=O)Nc2ccccc2Sc2ccccc2)n[nH]1 | -0.338 | -0.2 | -2.0 | -15.0 | i | i
C=CCOc1ccc(/C(O)=C2\C(=O)C(=O)N(CCN(C)C)C2c2cccs2)cc1 (stereo not given) | 1.75 | -0.1 | -1.5 | -7.1 | + | i
O=C(NCCCn1ccnc1)C1CC2CCC1C2 (stereo not given) | -0.0503 | 0.2 | 0.6 | -12.8 | i | i
CCn1c(SCc2nc3scc(-c4ccccc4)c3c(=O)[nH]2)nnc1-c1ccc(Cl)cc1 | -0.201 | 0.3 | 1.5 | -27.7 | i | i
CCOC(=O)C1CCCN(Cc2cn[nH]c2-c2ccc(F)cc2F)C1 (stereo not given) | -0.307 | 2.3 | 0.2 | -17.3 | + | i
CC1c2nc3ccccc3n2C(CC(=O)NC2CC2)C(=O)N1Cc1ccccc1 (stereo not given) | -0.158 | 3.3 | 1.9 | -32.7 | i | i
COc1cc(C2=NOC(C(=O)NCc3ccc(F)cc3)C2)cc(OC)c1OC (stereo not given) | 1.21 | -1.9 | -10.0 | -11.2 | + | .
CCCNC(=O)c1ccc2snnc2c1 | -0.0359 | -0.9 | -1.6 | -9.7 | i | i
CCN1CCN(Cc2ccc(NC(=O)c3cc(NC(=O)c4cncc(-c5ccc(C#N)cc5)c4)cc(OC)c3)cc2C(F)(F)F)CC1 | 0.886 | 79.6* | -26.4 | -18.5 | . | i
CCOC(=O)C(CC)Sc1nc2c(c(=O)[nH]c(=O)n2C)n1C/C=C(/C)Cl (stereo not given) | -0.0887 | 0.0 | -1.8 | 27.9* | i | i
CC(C)c1ccc(O)c(NC(=O)c2cncc(Br)c2)c1 | 0.711 | 0.1 | 66.6* | -8.9 | i | i
COc1ccc(-c2[nH]ncc2CN(C)CCN2CCOCC2)cc1F | 1.33 | 0.3 | 0.1 | -14.9 | i | i
CCc1ccc(-c2cc(C(F)(F)F)n3nc(C(=O)Nc4c(C)nn(Cc5ccccc5Cl)c4C)cc3n2)s1 | 0.445 | 0.5 | 0.1 | -6.1 | + | i
CCc1c(C)nc(SCC(=O)N2CCCCC2CC)[nH]c1=O (stereo not given) | -0.557 | 0.2 | 0.7 | -7.4 | . | i
CCCCNC(=S)N(C)/N=C/c1c(C)[nH]c2ccccc12 | -0.12 | 0.1 | 0.7 | -2.8 | + | i
N#Cc1nc(-c2ccc(F)cc2)oc1NCc1ccccc1 | 1.47 | 0.2 | 1.3 | -3.3 | i | i
CCN1C(=O)/C(=C\c2cn(-c3ccccc3)nc2-c2cccnc2)SC1=S | 0.899 | 0.7 | -0.8 | -11.0 | + | i
Cc1ccc(Nc2ncc3c(n2)CC(C)(C)CC3=O)cc1 | -0.356 | 0.7 | -0.1 | -12.7 | i | i
Cc1ccc(S(=O)(=O)NCC(=O)NCC(=O)OC(C(=O)NC(N)=O)C(C)C)cc1C (stereo not given) | 1.05 | -0.2 | -0.3 | -26.9 | . | i
COc1ccc(-c2nc(Cn3c(SCc4cccc(F)c4)nc4ccncc43)c(C)o2)cc1OC | 0.855 | 3.1 | 1.8 | -25.5 | + | i
CCCCCCCCNC(=O)c1cccnc1SCC(=O)Nc1ccccc1OC | 0.696 | -0.3 | 7.3 | 9.5 | i | i
CS(=O)(=O)Nc1cccc(C2=NN(S(C)(=O)=O)C(c3ccc4c(c3)OCO4)C2)c1 (stereo not given) | -0.731 | 1.9 | -1.3 | -9.4 | i | i
SMILES | Dynein cargo inh | zVAD death inh | TNF necrop inh | Furin inhibitor | Autophagy mod | HSV augment
CCOC(=O)Cc1nnc(NC(=O)CSc2ncc(-c3ccccc3)nn2)s1 | 1.11 | 0.2 | -0.2 | -4.7 | i | i
CCOC(=O)c1sc(SC)c2c1CCCC2=O | -0.513 | -1.2 | -1.2 | -7.4 | . | i
Cc1cccc(NC(=O)C2CCN(S(=O)(=O)c3cccc4nsnc34)CC2)n1 | 0.803 | 0.9 | 0.5 | -5.7 | i | .
Cn1c(=O)c2c(nc(SCC(=O)N3CCc4ccccc43)n2Cc2ccc(F)cc2)n(C)c1=O | 2.06 | -0.2 | 1.0 | 28.4* | i | .
O=C(c1cccc(S(=O)(=O)N2CCOCC2)c1)N1CCCCCC1 | 1.63 | -0.3 | -0.4 | -14.5 | + | i
COC(=O)c1cc(C(=O)c2ccc(Cl)cc2)n2c(=O)/c(=C\N(C)C)sc12 | -0.336 | -1.5 | -3.6 | -8.3 | + | i
CC(NC(=O)C1(c2cccs2)CCOCC1)c1ccccc1 (stereo not given) | -0.349 | 0.6 | 0.2 | -24.9 | i | i
COc1ccc(C(=O)NCCN2CCOCC2)cc1OC | 0.399 | -0.4 | -0.4 | 30.4* | i | i
COc1cc(NC(=S)NCCN2CCOCC2)cc(OC)c1 | 2.23 | -0.7 | -0.1 | -15.3 | + | i
COc1cc(/C=N/Nc2nc(Nc3ccccc3)nc(-n3nc(C)cc3C)n2)cc(OC)c1OC | -0.454 | 1.7 | -3.5 | -28.8 | + | i
CN(C)/C=C/C(=O)c1cccc([N+](=O)[O-])c1 | -0.6 | -0.5 | 0.3 | -2.0 | + | i
Cc1ccc(Oc2ccccc2/C=C2\SC(=O)N(C)C2=O)cc1 | -0.434 | 0.5 | 52.1* | -11.6 | i | i
CCc1ccc(-c2cc(C(F)(F)F)n3nc(C(=O)Nc4c(C)nn(Cc5ccccc5C)c4C)cc3n2)s1 | 0.986 | 0.0 | -2.5 | -3.6 | + | i
COc1ccc(-c2nc(-c3ccccn3)nc(N3CCN(C)CC3)c2C#N)cc1 | -0.282 | -1.0 | 1.9 | -1.4 | i | i
Cc1cc(=O)oc2cc(N3C(=O)CC(Cc4ccccc4)C3=O)ccc12 (stereo not given) | 0.691 | 1.2 | 0.2 | -12.5 | i | i
CCN1/C(=C/c2ccc3cc(C)ccc3[n+]2C)Sc2ccc3sccc3c21 | 7.83 | 2.6 | -14.7 | -5.5 | + | .
O=C(c1ccccc1)N1CCN2C(=O)c3ccccc3C12c1ccc(Cl)cc1 (stereo not given) | -0.64 | -0.7 | -10.2 | -19.0 | + | i
O=C(O)c1ccc(N=c2oc3cc(O)ccc3cc2C(=O)NCc2ccccc2)cc1 | 1.06 | 35.9 | 1.2 | -24.4 | i | i
CCC1CCC(C(=O)NC(CCSC)C(=O)NCCN(CC(C)C)CC(C)C)CC1 (stereo not given) | -0.0354 | 2.1 | -1.4 | -18.6 | i | i
CCN(Cc1cc(=O)n2ccsc2n1)Cc1nc2cc(OC)c(OC)cc2c(=O)[nH]1 | -0.849 | -0.8 | -0.2 | -17.9 | . | i

Screens as filed in PubChem.
